Our source for the inhibition values is PubChem BioAssay AID1385 (PCMD, 2008).

Molecules are shown by their SMILES. The campaign covered roughly 200,000 compounds. About 170 (0.085%) were called active. The full list was thinned out, with actives kept by preference. Values without a mark were called inactive.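 How the source made its calls: active means inhibition above 40% at the single screening dose; inactive means the rest.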

For the experiment, the target named is DNA repair protein RAD51 homolog 1 (Homo sapiens) (UniProt Q06609). Briefly: human RAD51 strand exchange inhibitors, primary screen, biochemical, fluorescence (AID 1385).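 Further: 0% = DMSO control wells and 100% = blanks with heterologous ssDNA.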 The settings on record: hRad51 DNA strand exchange, fluorescence dequenching; at 10 µM; stronger effect = higher value. In outline: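 Test system – preformed human Rad51 ssDNA filaments · Reagent – Donor/quencher-labelled 47-bp dsDNA substrate · Incubation – 37 °C 15-min filament assembly, 30-min compound preincubation, 15-min exchange · Signal – FRET fluorescence dequenching, excitation 485 nm, emission 520 nm · Read-out – percent inhibition from fluorescence, normalised to plate control and blank means · Benchmarks – plate control and blank wells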
DNA repair protein RAD51 homolog 1 (Homo sapiens), sequence (Q06609 whole entry, looked up): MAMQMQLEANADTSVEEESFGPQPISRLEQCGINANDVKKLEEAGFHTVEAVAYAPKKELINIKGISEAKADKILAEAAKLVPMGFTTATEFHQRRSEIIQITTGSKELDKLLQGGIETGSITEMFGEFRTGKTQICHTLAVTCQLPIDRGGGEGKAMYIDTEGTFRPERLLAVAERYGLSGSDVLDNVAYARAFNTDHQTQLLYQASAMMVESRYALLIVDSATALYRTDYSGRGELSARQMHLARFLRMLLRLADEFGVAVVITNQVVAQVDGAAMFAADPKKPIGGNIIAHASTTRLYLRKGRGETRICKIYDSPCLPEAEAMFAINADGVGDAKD
The inhibition is the change of the read-out against control, counted positive when it falls. Regarding `CCCc1nc2c(c(=O)c3ccccc3n2C)c(=O)n1-c1cc(C)cc(C)c1`, the inhibition was 20%. For the molecule `Cc1ccc(-c2nc(SCC(=O)Nc3ccccc3OC(F)F)c3c(C)c(C(=O)O)sc3n2)cc1`, the inhibition is -23.3%. On to `CCOc1cc2c(Cl)ncnc2c(OCC)c1OCC`, for which the inhibition is -5.3%. On to `O=C(NCCN1CCOCC1)c1ccc2c(c1)N(Cc1ccc(Cl)cc1)CCS2`, for which the inhibition was 22.5%.

With `Cc1cc(NC(=O)OC(C)C)ccc1-c1ccc(NC(=O)OC(C)C)cc1C`, the inhibition was -19.8%. As to `COc1ccc(CN(Cc2ccc(OC)cc2)C(=O)c2cccs2)cc1`, the inhibition was 2.36%.

As for `COC(=O)c1sccc1NC(=O)CC1C(=O)NCCN1C(=O)Nc1ccc(F)cc1F` (stereo unspecified), the inhibition is 1.89%. Take `CC(C)(C)c1cc(NC(=O)NN2CCOCC2)nn1-c1c(Cl)cc(Cl)cc1Cl`: the inhibition is -14%.

As to `CC(C)CC(=O)N/C(N)=N/c1nc2ccccc2s1`, the inhibition is 82.8% (active). Turning to `COC(=O)c1cc(C(=O)OCC(=O)Nc2cc(C)on2)cc([N+](=O)[O-])c1`, the inhibition was -19.8%.

Turning to `CCN(CC)c1ccc(NC(=O)C2CCC(CNc3c(N4CCCC4)c(=O)c3=O)CC2)c(C)c1` (stereo unspecified), the inhibition was 15.6%. Take `Cc1ccc(NC(=O)/C(=C/c2ccc([N+](=O)[O-])cc2)NC(=O)c2ccccc2)cc1`: the inhibition was -17.5%. To `CC(C)c1cc(CN2CCOCC2)cc(C(C)C)c1O` belongs -12.3%; to `COc1ccc(OC)c(NC(=O)N[C@H](Cc2ccccc2)C(=O)NN)c1`, 19%. To `N#Cc1ccc(Oc2ccc(C(F)(F)F)cc2NC(=O)c2ccc(F)cc2)cc1` belongs 18.6%; to `Cc1cc(Nc2ccc(N3CCOCC3)cc2)c2cccc(C)c2n1`, 15.5%; to `CSC1=NCCN1C(=O)c1ccc(S(=O)(=O)N2CCOCC2)cc1`, -4.11%. In the case of `NS(=O)(=O)c1ccc(NC(=O)COC(=O)c2cc3ccccc3oc2=O)cc1`, the inhibition was 3.3%.

Turning to `CSc1sc(C(=O)NNC(=O)c2ccc(Cl)cc2)c2c1C=CCC2`, the inhibition was -9.57%.

Turning to `CC1CN(c2nc(Nc3ccccc3)nc(N)c2[N+](=O)[O-])CC(C)O1` (stereo unspecified), the inhibition was -23.5%. `Cc1c(NC(=O)CN2C(=O)C(=O)N(Cc3ccccc3)C2=O)c(=O)n(-c2ccccc2)n1C`: the inhibition was 1.05%.

Regarding `Cc1ccc(C(=O)NNC2=Nc3cc([N+](=O)[O-])ccc3OC2)cc1`, the inhibition is 3.01%. Take `Cc1ccc(CNC(=O)c2ccc3c(c2)S(=O)(=O)c2ccccc2C3=O)cc1`: the inhibition was 3.71%. As to `COc1cc(OC)c(OC)cc1/C=N/Nc1ncnc2c1[nH]c1ccc(C)cc12`, the inhibition is -8.84%. As to `CCNC(=S)N1CCN(CCN=CC2=C(O)CC(C)(C)CC2=O)CC1`, the inhibition was 16.2%. For `CCSC1=NCCN1S(=O)(=O)c1ccc(F)cc1`, the inhibition was -1.84%.
